The experiment has as its target Proteinase-activated receptor 1 (Homo sapiens) (UniProt P25116). The experiment in a line: PAR1 antagonism in human platelets, dose response, selectivity assay for PAR4 antagonist project, cell-based, CRC, P-selectin flow cytometry (AID 652255). As to conditions: Washed human platelets, PAR1-AP P-selectin flow cytometry. An outline of the steps: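 Test system: washed platelets labelled with antibody / Reagent: PAR1 activating peptide (PAR1-AP) as agonist / Incubation: 5 min label, 5 min compound, 10 min agonist / Measured by: flow cytometry fluorescence intensity, 100,000 platelet-gated events, paraformaldehyde-fixed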
On the technique in general: In flow cytometry, cells or beads pass a laser one at a time.

Our source for the max inhibition and IC50 values is PubChem BioAssay AID652255 (Vanderbilt Specialized Chemistry Center, 2013).

Molecules are shown by their SMILES. Calls of active or inactive are those of the source. How the calls were made is not given here.

Proteinase-activated receptor 1 (Homo sapiens), sequence (P25116 whole entry, looked up): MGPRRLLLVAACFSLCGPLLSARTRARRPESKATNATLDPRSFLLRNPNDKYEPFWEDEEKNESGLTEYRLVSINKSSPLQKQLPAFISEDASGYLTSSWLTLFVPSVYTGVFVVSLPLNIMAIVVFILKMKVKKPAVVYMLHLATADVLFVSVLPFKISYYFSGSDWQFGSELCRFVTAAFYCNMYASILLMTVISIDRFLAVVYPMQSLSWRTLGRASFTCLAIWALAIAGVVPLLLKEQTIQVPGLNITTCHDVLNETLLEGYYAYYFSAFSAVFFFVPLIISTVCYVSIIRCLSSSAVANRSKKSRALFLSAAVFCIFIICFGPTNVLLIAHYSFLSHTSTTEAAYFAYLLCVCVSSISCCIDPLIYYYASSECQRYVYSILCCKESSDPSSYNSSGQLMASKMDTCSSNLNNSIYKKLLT

The molecule `COc1ccc(COc2ccc(C(=O)NCCC(C)(C)C)cc2)cc1` displayed a max inhibition (stronger effect = higher value) of 57.1%.

Turning to `CCCOCc1c(-c2ccccc2)c2cc([N+](=O)[O-])ccc2n1C`, the IC50 result was “inactive”.
